{"data": "Measured values pooled from the literature", "KIT D816H": "Mast/stem cell growth factor receptor Kit (KIT, Homo sapiens, UniProt P10721, D816H)", "KIT autoinhibited": "Mast/stem cell growth factor receptor Kit, autoinhibited (KIT, Homo sapiens, UniProt P10721)", "KIT": "Mast/stem cell growth factor receptor Kit (KIT, Homo sapiens, UniProt P10721)", "KIT V559D": "Mast/stem cell growth factor receptor Kit (KIT, Homo sapiens, UniProt P10721, V559D)", "KIT A829P": "Mast/stem cell growth factor receptor Kit (KIT, Homo sapiens, UniProt P10721, A829P)", "note": "Lines come from different studies, so protocols differ."}
{"SMILES": "O=C(NC[C@@H]1[C@H]2CN(C(=O)OCc3cc(C(F)(F)F)cc(C(F)(F)F)c3)C[C@@H]12)c1ccc2[nH]nnc2c1", "target": "KIT D816H", "assay": "cell-free assay, competition with immobilised ligand", "setting": "1 µM", "endpoint": "remaining binding", "value": "100%"}
{"SMILES": "CN(C)c1nccc(-c2cnn3ncccc23)n1", "target": "Mast/stem cell growth factor receptor Kit (KIT, Homo sapiens, UniProt P10721, T670I/V559D)", "assay": "binding", "setting": "1 µM", "endpoint": "remaining binding", "value": "100%"}
{"SMILES": "CC/C(=N\\NC(=O)NCc1cccc(O)c1)c1ccc(O)c(C)c1O", "target": "Mast/stem cell growth factor receptor Kit (KIT, Homo sapiens, UniProt P10721, D816Y)", "assay": "enzyme activity, inhibitor", "setting": "0.1 µM", "endpoint": "inhibition", "value": "-0.1%"}
{"SMILES": "Cc1c[nH]c2nccc(Oc3c(F)cc(Nc4cc(Cl)nc(N)n4)cc3F)c12", "target": "KIT autoinhibited", "assay": "cell-free assay, competition with immobilised ligand", "setting": "0.1 µM", "endpoint": "remaining binding", "value": "77%"}
{"SMILES": "COc1cc(-c2cc(-c3ccc(N4CCNCC4)cc3)cnc2N)cc(OC)c1OC", "target": "Mast/stem cell growth factor receptor Kit (KIT, Homo sapiens, UniProt P10721, D816V)", "assay": "enzyme activity, inhibitor", "setting": "1 µM", "endpoint": "inhibition", "value": "8%"}
{"SMILES": "CCCOc1ccc(OC)c(F)c1C(=O)c1ccc(C(=O)N[C@@H]2CNC[C@H]2NC(=O)c2ccc3[nH]ncc3c2)cc1", "target": "KIT", "assay": "enzyme activity, inhibitor", "setting": "10 µM", "endpoint": "remaining activity", "value": "104%"}
{"SMILES": "Cc1cnc(NC2CCOCC2)nc1-n1cnc(C(=O)NC(CN)c2cc(F)cc(Cl)c2)c1 (stereo not shown)", "target": "KIT D816H", "assay": "enzyme activity, inhibitor, radiometric", "setting": "1 µM", "endpoint": "remaining activity", "value": "96%"}
{"SMILES": "CN(CCCC(F)(F)F)c1nccc(-c2cnn3ncccc23)n1", "target": "KIT", "assay": "binding", "setting": "1 µM", "endpoint": "remaining binding", "value": "100%"}
{"SMILES": "Cc1ccc(C(=O)NCc2ccsc2)cc1C#Cc1cn(C(C)C)c2ncnc(N)c12", "target": "KIT", "assay": "enzyme activity, inhibitor", "setting": "1 µM", "endpoint": "activity vs control", "value": "-1%"}
{"SMILES": "Cc1cc(NC(=O)c2cccc3cc(-c4cccc5[nH]nc(N)c45)ccc23)ccc1F", "target": "Mast/stem cell growth factor receptor Kit (KIT, Homo sapiens, UniProt P10721, V654A)", "assay": "enzyme activity, inhibitor", "setting": "0.1 µM", "endpoint": "activity vs control", "value": "63%"}
{"SMILES": "C[C@@H]1CCN(c2nccc(-c3cnn4ncccc34)n2)C1", "target": "KIT V559D", "assay": "binding", "setting": "1 µM", "endpoint": "remaining binding", "value": "100%"}
{"SMILES": "C[C@@H]1CN(c2cc(-c3nn(C)c4ccc(OC5(C)CC5)cc34)ncn2)C[C@H](C)O1", "target": "KIT autoinhibited", "assay": "cell-free assay, competition with immobilised ligand", "setting": "1 µM", "endpoint": "remaining binding", "value": "97%"}
{"SMILES": "COc1ccnn2ncc(-c3ccnc(N(C)C)n3)c12", "target": "Mast/stem cell growth factor receptor Kit (KIT, Homo sapiens, UniProt P10721, L576P)", "assay": "binding", "setting": "1 µM", "endpoint": "remaining binding", "value": "100%"}
{"SMILES": "CNC(=O)Nc1ccc2c(c1)CC[C@@]21OC(=O)N(CC(=O)N(Cc2ccc(F)cc2)[C@@H](C)C(F)(F)F)C1=O", "target": "Mast/stem cell growth factor receptor Kit (KIT, Homo sapiens, UniProt P10721, V559D/V654A)", "assay": "cell-free assay, competition with immobilised ligand", "setting": "1 µM", "endpoint": "remaining binding", "value": "90%"}
{"SMILES": "CN(C)c1ncc(F)c(-c2cnn3ncccc23)n1", "target": "KIT V559D", "assay": "binding", "setting": "1 µM", "endpoint": "remaining binding", "value": "91%"}
{"SMILES": "CCS(=O)(=O)c1cc2cc(C[C@@](O)(CC(C)(C)c3ccc(F)cc3C(N)=O)C(F)(F)F)[nH]c2cn1", "target": "KIT D816H", "assay": "cell-free assay, competition with immobilised ligand", "setting": "1 µM", "endpoint": "remaining binding", "value": "51%"}
{"SMILES": "N[C@H]1CCN(c2nccc(-c3cnn4ncccc34)n2)C1", "target": "KIT A829P", "assay": "binding", "setting": "1 µM", "endpoint": "remaining binding", "value": "100%"}
{"SMILES": "Cn1nc(C(=O)NCc2ccc(C(=O)O)cc2)cc1-c1ccc2[nH]ccc2c1", "target": "KIT A829P", "assay": "cell-free assay, competition with immobilised ligand", "setting": "0.1 µM", "endpoint": "remaining binding", "value": "72%"}
{"SMILES": "Nc1ncnc2occ(-c3ccc(NC(=O)Nc4cc(C(F)(F)F)ccc4F)cc3)c12", "target": "KIT autoinhibited", "assay": "cell-free assay, inhibitor", "setting": "20 µM", "endpoint": "remaining signal", "value": "0.05%"}
